The source of these data is ChEMBL document CHEMBL1142216, “Clinical prediction tool to identify patients with Pseudomonas aeruginosa respiratory tract infections at greatest risk for multidrug resistance” (2007).

SMILES strings stand for the structures.

Common to all, as to assay type: functional
Test [1] has as its system Pseudomonas aeruginosa. The test can be described thus: Antibiotic susceptibility by resistance against Pseudomonas aeruginosa from samples collected from patients. A digest of the protocol:
(§1)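 Clinical P. aeruginosa respiratory isolates from hospitalized patients. Susceptibility testing was done by the hospital microbiology laboratory using Kirby-Bauer disk diffusion and interpreted by Clinical and Laboratory Standards Institute guidelines. Laboratory-reported susceptibilities and MICs were abstracted retrospectively. Isolates were grouped overall and by resistance to at least four drug classes (MDR versus non-MDR).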

Test [2] deals with Pseudomonas aeruginosa. In words: Antibiotic susceptibility by resistance against MDR Pseudomonas aeruginosa from samples collected from patients. In outline: as §1
Test [3] has as its system Pseudomonas aeruginosa. In words: Antibiotic susceptibility by resistance against non-MDR Pseudomonas aeruginosa from samples collected from patients. In outline:
as §1

On to `NCC[C@H](O)C(=O)N[C@@H]1C[C@H](N)[C@@H](O[C@H]2O[C@H](CN)[C@@H](O)[C@H](O)[C@H]2O)[C@H](O)[C@H]1O[C@H]1O[C@H](CO)[C@@H](O)[C@H](N)[C@H]1O` [AMIKACIN], for which the Activity is on record as 90.9% with Pseudomonas aeruginosa [1], 82% with Pseudomonas aeruginosa [2] and 95.6% with Pseudomonas aeruginosa [3].
Taken in the same sequence, the figures for `C[C@H]1[C@H](NC(=O)/C(=N\OC(C)(C)C(=O)O)c2csc(N)n2)C(=O)N1S(=O)(=O)O` [AZTREONAM] were 58.1%, 18.9% and 79%.
The corresponding values for `CO/N=C(\C(=O)N[C@@H]1C(=O)N2C(C(=O)[O-])=C(C[N+]3(C)CCCC3)CS[C@H]12)c1csc(N)n1` [CEFEPIME] are 81.8%, 52.5% and 97.4%.
As to `O=C(O)c1cn(C2CC2)c2cc(N3CCNCC3)c(F)cc2c1=O` [CIPROFLOXACIN], the results for the Activity in the test with Pseudomonas aeruginosa [1], in the test with Pseudomonas aeruginosa [2] and in the test with Pseudomonas aeruginosa [3] were 42.5%, 3.3% and 63.3%, respectively.
Regarding `C[C@@H](O)[C@H]1C(=O)N2C(C(=O)O)=C(S[C@@H]3CN[C@H](C(=O)N(C)C)C3)[C@H](C)[C@H]12` [MEROPENEM], the Activity in the test on Pseudomonas aeruginosa [1] is 56.1%; in the test on Pseudomonas aeruginosa [2], 17.2%; with Pseudomonas aeruginosa [3], 76.9%.
The corresponding values for `NC[C@H]1O[C@H](O[C@H]2[C@H](O)[C@@H](O[C@H]3O[C@H](CO)[C@@H](O)[C@H](N)[C@H]3O)[C@H](N)C[C@@H]2N)[C@H](N)C[C@@H]1O` [TOBRAMYCIN] are 67.5%, 36.9% and 83.8%.
